Assay results: ChEMBL document CHEMBL3627681, “Synthesis and biological evaluation of 1,3-diaryl pyrazole derivatives as potential antibacterial and anti-inflammatory agents” (2015)
Values after ≈ are worked out from the molar mass of the structure shown. Active and inactive are the calls of the source. The rule behind the calls is not given here.

Experiments:
[1] = test system: Mus musculus; test: Antiinflammatory activity in mouse assessed as inhibition of xylene-induced ear edema at 50 mg/kg, po administered 5 hrs before xylene challenge relative to control; type: functional
Method in brief: (§1)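 Compound was homogenized in 0.5% CMC-Na and given orally at 50 mg/kg, 0.4 mL/20 g; controls got CMC-Na vehicle only. Xylene was applied to the ear 1, 2, 3, 4, 5 or 24 h after dosing. Edema was measured as the weight difference of 7 mm ear plugs and reported as % reduction versus vehicle controls.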

[2] = test system: Mus musculus; test: Antiinflammatory activity in mouse assessed as inhibition of xylene-induced ear edema at 25 mg/kg, po administered 3 hrs before xylene challenge relative to control; type: functional
Method in brief: (§2)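 Oral dosing-level study: compound suspended in 0.5% CMC-Na and given po at 25 or 12.5 mg/kg, 0.4 mL/20 g; vehicle controls received CMC-Na. Xylene ear challenge was applied 3 h after dosing. Edema was measured as the ear-plug weight difference and reported as % reduction versus vehicle controls.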

[3] = test system: Mus musculus; test: Antiinflammatory activity in mouse assessed as inhibition of xylene-induced ear edema at 12.5 mg/kg, po administered 3 hrs before xylene challenge relative to control; type: functional; method in brief: as §2
[4] = test system: Mus musculus; test: Antiinflammatory activity in mouse assessed as inhibition of xylene-induced ear edema at 50 mg/kg, po administered 4 hrs before xylene challenge relative to control; type: functional; method in brief: as §1
[5] = test system: Mus musculus; test: Antiinflammatory activity in mouse assessed as inhibition of xylene-induced ear edema at 50 mg/kg, po administered 1 hr before xylene challenge relative to control; type: functional; settings: read-out: INH; method in brief: as §1
[6] = test system: Mus musculus; test: Antiinflammatory activity in mouse assessed as inhibition of xylene-induced ear edema at 50 mg/kg, po administered 2 hrs before xylene challenge relative to control; type: functional; settings: read-out: INH; method in brief: as §1
[7] = test system: Mus musculus; test: Antiinflammatory activity in mouse assessed as inhibition of xylene-induced ear edema at 50 mg/kg, ip administered 30 mins before xylene challenge relative to control; type: functional
Method in brief: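 Mice received compound freshly dissolved in DMSO, 50 mg/kg ip at 0.05 mL/20 g body weight; vehicle controls got DMSO alone. After 30 min, 20 µL xylene was applied to the right ear. After a further 30 min, 7 mm plugs were cut from treated and untreated ears and edema taken as their weight difference. Result is % edema reduction versus vehicle controls.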

[8] = test system: Mus musculus; test: Antiinflammatory activity in mouse assessed as inhibition of xylene-induced ear edema at 50 mg/kg, po administered 3 hrs before xylene challenge relative to control; type: functional; method in brief: as §1
[9] = test system: Mus musculus; test: Antiinflammatory activity in mouse assessed as inhibition of xylene-induced ear edema at 50 mg/kg, po administered 24 hrs before xylene challenge relative to control; type: functional, organism-based; method in brief: as §1
[10] = test system: Pseudomonas aeruginosa; test: Antibacterial activity against Pseudomonas aeruginosa 2004 after 24 hrs by two-fold serial dilution method; type: functional; settings: Pseudomonas aeruginosa, 2004, 24 h
Method in brief: (§3)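 Broth microdilution in Mueller-Hinton broth over final concentrations of 64–0.5. Bacteria were grown to mid-log phase and diluted 1000-fold, then inoculated at 10⁵ CFU/mL. Compounds were dissolved in DMSO, with final DMSO at most 0.05%. Plates were incubated 24 h at 37 °C and growth read as absorbance at 650 nm. MIC is the concentration giving complete growth inhibition. Three independent runs.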

[11] = test system: Candida albicans; test: Antifungal activity against Candida albicans 7535 by two-fold serial dilution method; type: functional
[12] = test system: Escherichia coli; test: Antibacterial activity against Escherichia coli KCTC 1924 after 24 hrs by two-fold serial dilution method; type: functional; settings: KCTC 1924, 24 h; method in brief: as §3
[13] = test system: Streptococcus mutans; test: Antibacterial activity against Streptococcus mutans 3065 after 24 hrs by two-fold serial dilution method; type: functional; settings: Streptococcus mutans, 3065, 24 h; method in brief: as §3
[14] = test system: Staphylococcus aureus; test: Antibacterial activity against Staphylococcus aureus RN4220 after 24 hrs by two-fold serial dilution method; type: functional; settings: RN4220, 24 h
Method in brief: (§4)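 Broth microdilution in Mueller-Hinton broth. Bacteria grown to mid-log phase, diluted 1000-fold, and inoculated at 10⁵ CFU/mL. Test compounds in DMSO, final DMSO not above 0.05%, final concentrations 64-0.5 µg/mL. Incubation 24 h at 37 °C, growth read as absorbance at 650 nm. MIC taken as the lowest concentration giving complete growth inhibition. Run three times.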

[15] = test system: Staphylococcus aureus; test: Antibacterial activity against quinolone-resistant Staphylococcus aureus CCARM 3519 after 24 hrs by two-fold serial dilution method; type: functional; settings: CCARM 3519, 24 h; method in brief: as §4
[16] = test system: Staphylococcus aureus; test: Ratio of moxifloxacin MIC to compound MIC for quinolone-resistant Staphylococcus aureus CCARM 3519 after 24 hrs by two-fold serial dilution method; type: functional
[17] = test system: Staphylococcus aureus; test: Ratio of gatifloxacin MIC to compound MIC for quinolone-resistant Staphylococcus aureus CCARM 3505 after 24 hrs by two-fold serial dilution method; type: functional
[18] = test system: Pseudomonas aeruginosa; test: Antibacterial activity against Pseudomonas aeruginosa 2742 after 24 hrs by two-fold serial dilution method; type: functional; settings: Pseudomonas aeruginosa, 2742, 24 h; method in brief: as §3
[19] = test system: Staphylococcus aureus; test: Ratio of norfloxacin MIC to compound MIC for methicillin-resistant Staphylococcus aureus CCARM 3506 after 24 hrs by two-fold serial dilution method; type: functional
[20] = test system: Staphylococcus aureus; test: Antibacterial activity against quinolone-resistant Staphylococcus aureus CCARM 3505 after 24 hrs by two-fold serial dilution method; type: functional; settings: CCARM 3505, 24 h; method in brief: as §4
[21] = test system: Staphylococcus aureus; test: Ratio of gatifloxacin MIC to compound MIC for quinolone-resistant Staphylococcus aureus CCARM 3519 after 24 hrs by two-fold serial dilution method; type: functional
[22] = test system: Staphylococcus aureus; test: Antibacterial activity against Staphylococcus aureus 503 after 24 hrs by two-fold serial dilution method; type: functional; settings: Staphylococcus aureus, 503, 24 h; method in brief: as §4
[23] = test system: Escherichia coli; test: Antibacterial activity against Escherichia coli CCARM 1356 after 24 hrs by two-fold serial dilution method; type: functional; settings: CCARM 1356, 24 h; method in brief: as §3
[24] = test system: Staphylococcus aureus; test: Antibacterial activity against methicillin-resistant Staphylococcus aureus CCARM 3167 after 24 hrs by two-fold serial dilution method; type: functional; settings: CCARM 3167, 24 h; method in brief: as §4
[25] = test system: Staphylococcus aureus; test: Ratio of moxifloxacin MIC to compound MIC for quinolone-resistant Staphylococcus aureus CCARM 3505 after 24 hrs by two-fold serial dilution method; type: functional
[26] = test system: Salmonella typhimurium; test: Antibacterial activity against Salmonella typhimurium 2421 after 24 hrs by two-fold serial dilution method; type: functional, Salmonella enterica subsp. enterica serovar Typhimurium; settings: Salmonella enterica, 2421, 24 h; method in brief: as §3
[27] = test system: Staphylococcus aureus; test: Antibacterial activity against methicillin-resistant Staphylococcus aureus CCARM 3506 after 24 hrs by two-fold serial dilution method; type: functional; settings: CCARM 3506, 24 h; method in brief: as §4
[28] = test system: Staphylococcus aureus; test: Antibacterial activity against Staphylococcus aureus 209 after 24 hrs by two-fold serial dilution method; type: functional; settings: Staphylococcus aureus, 209, 24 h; method in brief: as §4
[29] = test system: Escherichia coli; test: Ratio of gatifloxacin MIC to compound MIC for Escherichia coli CCARM 1356 after 24 hrs by two-fold serial dilution method; type: functional
[30] = test system: Staphylococcus aureus; test: Ratio of oxacillin MIC to compound MIC for methicillin-resistant Staphylococcus aureus CCARM 3506 after 24 hrs by two-fold serial dilution method; type: functional

Compound	inhibition in vivo at 50 mg/kg [1] [%]	inhibition in vivo at 25 mg/kg [2] [%]	inhibition in vivo at 12.5 mg/kg [3] [%]	inhibition in vivo at 50 mg/kg [7] [%]	MIC [10] [µg/mL]	MIC [11] [µg/mL]	MIC [12] [µg/mL]	MIC [13] [µg/mL]	MIC [14] [µg/mL]	MIC [15] [µg/mL]	MIC [18] [µg/mL]	Ratio [19]	MIC [20] [µg/mL]	MIC [22] [µg/mL]	MIC [23] [µg/mL]	MIC [24] [µg/mL]	MIC [26] [µg/mL]	MIC [27] [µg/mL]	MIC [28] [µg/mL]	Ratio [30]	also measured
COc1ccc2c(c1)c(CC(=O)O)c(C)n2C(=O)c1ccc(Cl)cc1 [INDOMETHACIN]	26.9	53.9	56.3	45.2	–	–	–	–	–	–	–	–	–	–	–	–	–	–	–	–	inhibition in vivo at 50 mg/kg [4]: 34.9%; inhibition in vivo at 50 mg/kg [5]: 29.7%; inhibition in vivo at 50 mg/kg [6]: 9.93%; inhibition in vivo at 50 mg/kg [8]: 23%; inhibition [9]: inactive
N=C(N)N/N=C/c1cn(-c2ccc([N+](=O)[O-])cc2[N+](=O)[O-])nc1-c1cccc(Cl)c1	–	–	–	82.4	> 64	1 (≈ 2.33 µM)	2 (≈ 4.66 µM)	4 (≈ 9.33 µM)	1 (≈ 2.33 µM)	2 (≈ 4.66 µM)	> 64	4	2 (≈ 4.66 µM)	2 (≈ 4.66 µM)	4 (≈ 9.33 µM)	2 (≈ 4.66 µM)	4 (≈ 9.33 µM)	1 (≈ 2.33 µM)	2 (≈ 4.66 µM)	64	Ratio [16]: 2; Ratio [17]: 4; Ratio [21]: 2; Ratio [25]: 2; Ratio [29]: 4
N=C(N)N/N=C/c1cn(-c2ccc([N+](=O)[O-])cc2[N+](=O)[O-])nc1-c1cccc(Br)c1	–	–	–	81.7	> 64	1 (≈ 2.11 µM)	2 (≈ 4.23 µM)	4 (≈ 8.45 µM)	1 (≈ 2.11 µM)	2 (≈ 4.23 µM)	> 64	4	2 (≈ 4.23 µM)	2 (≈ 4.23 µM)	4 (≈ 8.45 µM)	1 (≈ 2.11 µM)	4 (≈ 8.45 µM)	1 (≈ 2.11 µM)	2 (≈ 4.23 µM)	64	Ratio [16]: 2; Ratio [17]: 4; Ratio [21]: 2; Ratio [25]: 2; Ratio [29]: 4
N=C(N)N/N=C/c1cn(-c2ccccc2)nc1-c1cccc(Cl)c1	35.2	39.3	56.7	93.6	> 64	1 (≈ 2.95 µM)	1 (≈ 2.95 µM)	8 (≈ 23.6 µM)	2 (≈ 5.9 µM)	2 (≈ 5.9 µM)	> 64	4	2 (≈ 5.9 µM)	2 (≈ 5.9 µM)	16 (≈ 47.2 µM)	1 (≈ 2.95 µM)	8 (≈ 23.6 µM)	1 (≈ 2.95 µM)	2 (≈ 5.9 µM)	64	inhibition in vivo at 50 mg/kg [4]: 4.39%; inhibition in vivo at 50 mg/kg [5]: 26.9%; inhibition in vivo at 50 mg/kg [8]: 50.9%; inhibition [9]: inactive
